Square brackets hold non-standard residues; d marks the D form. Peptide text beside a SMILES is read from it. * marks the point of attachment. Nle = CCCC[C@H](N)C(=O)O; Bz = O=C(c1ccccc1)*
Key:
[1] = target: T1, Neuromedin-K receptor (Rattus norvegicus) (UniProt P16177); assay: Compound was evaluated for antagonism of contractile response of rat portal vein at Tachykinin receptor 3; assay type: functional
T1 sequence (whole entry): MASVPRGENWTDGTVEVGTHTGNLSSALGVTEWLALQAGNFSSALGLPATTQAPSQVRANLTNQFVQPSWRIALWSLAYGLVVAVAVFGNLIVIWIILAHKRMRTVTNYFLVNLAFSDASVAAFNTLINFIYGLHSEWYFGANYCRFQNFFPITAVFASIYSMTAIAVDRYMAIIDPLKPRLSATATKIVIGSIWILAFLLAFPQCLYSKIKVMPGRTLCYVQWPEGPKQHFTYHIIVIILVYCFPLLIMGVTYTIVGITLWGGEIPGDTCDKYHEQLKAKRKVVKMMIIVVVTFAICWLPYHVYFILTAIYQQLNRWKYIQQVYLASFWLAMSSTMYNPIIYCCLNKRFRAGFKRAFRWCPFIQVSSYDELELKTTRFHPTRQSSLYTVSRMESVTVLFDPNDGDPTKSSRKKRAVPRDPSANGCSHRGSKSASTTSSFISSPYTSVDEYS
Outline: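 Everted portal vein from male AHA rats (250–500 g). Contraction to senktide (NK-3). Agonist curves were repeated at least twice before exposure to one antagonist concentration per preparation. Concentration-ratio estimated graphically at the half-maximal level. pK_B = log(CR−1) − log(molar antagonist). Mean ± SE of four to eight tissues.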

[2] = target: Substance-P receptor (Cavia porcellus) (UniProt P30547); assay: Compound was evaluated for antagonism of contractile response of guinea pig ileum longitudinal smooth muscle (GPI) at Tachykinin receptor 1; assay type: functional, tissue-based
Substance-P receptor (Cavia porcellus), sequence (P30547 whole entry): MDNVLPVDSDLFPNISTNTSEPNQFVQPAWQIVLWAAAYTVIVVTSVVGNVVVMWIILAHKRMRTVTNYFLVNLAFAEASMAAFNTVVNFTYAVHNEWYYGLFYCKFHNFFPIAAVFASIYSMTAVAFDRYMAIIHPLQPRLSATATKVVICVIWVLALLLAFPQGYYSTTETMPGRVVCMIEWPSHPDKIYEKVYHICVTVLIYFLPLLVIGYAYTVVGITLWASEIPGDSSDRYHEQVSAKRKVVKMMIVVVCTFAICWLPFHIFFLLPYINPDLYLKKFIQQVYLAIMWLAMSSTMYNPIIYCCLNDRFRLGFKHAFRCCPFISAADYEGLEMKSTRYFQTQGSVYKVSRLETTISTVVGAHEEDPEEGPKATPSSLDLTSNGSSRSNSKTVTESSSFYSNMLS
Outline: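 Isolated longitudinal smooth muscle of ileum from male Dunkin-Hartley guinea-pigs (300–600 g), killed by concussion and exsanguination. Contraction to SP methyl ester (NK-1 agonist). At least two control agonist curves, then one antagonist concentration per preparation. Concentration-ratio read graphically at half-maximal response. pK_B = log(CR−1) − log[antagonist]. Mean ± SE over four to eight tissues.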

[3] = target: T2, Substance-K receptor (Rattus norvegicus) (UniProt P16610); assay: Compound was evaluated for antagonism of contractile response of rat colon muscularis mucosae (RC) at Tachykinin receptor 2; assay type: functional, tissue-based; details: Muscularis mucosa
T2 sequence (whole entry): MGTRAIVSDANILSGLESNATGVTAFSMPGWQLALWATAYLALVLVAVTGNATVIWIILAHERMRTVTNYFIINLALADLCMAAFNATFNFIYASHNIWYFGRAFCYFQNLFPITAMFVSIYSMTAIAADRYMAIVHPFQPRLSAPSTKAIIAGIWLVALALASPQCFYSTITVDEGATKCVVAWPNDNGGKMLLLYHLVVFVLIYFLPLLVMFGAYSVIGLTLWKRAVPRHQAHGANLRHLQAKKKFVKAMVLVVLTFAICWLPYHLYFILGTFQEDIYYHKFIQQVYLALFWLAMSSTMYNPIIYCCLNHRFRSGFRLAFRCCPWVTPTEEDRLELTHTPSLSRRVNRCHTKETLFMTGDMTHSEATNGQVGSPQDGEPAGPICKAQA
Outline: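 Colon muscularis mucosae from male AHA rats (250–500 g), killed by concussion and exsanguination. Contraction to neurokinin A (NK-2). At least two control agonist curves, then a single antagonist concentration per tissue. Equiactive agonist concentration-ratio taken at half-maximal response. pK_B = log(CR−1) − log[antagonist]. Mean ± SE over four to eight preparations.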

| pKB [1] | pKB [2] | pKB [3] | SMILES |
| --- | --- | --- | --- |
| 5.6 | 6.6 | 8.8 | CCCC[C@H](NC(=O)[C@@H]1CCCN1C(=O)[C@H]1CCCN1C(=O)[C@H](Cc1ccccc1)NC(=O)[C@@H](Cc1c[nH]c2ccccc12)NC(=O)[C@H](C)NC(=O)[C@H](CCC(N)=O)NC(=O)c1ccccc1)C(N)=O |
| 5.1 | 5.6 | 7.9 | CCCC[C@H](NC(=O)[C@@H]1CCCN1C(=O)[C@H]1CCCN1C(=O)[C@H](Cc1ccccc1)NC(=O)[C@@H](Cc1c[nH]c2ccccc12)NC(=O)[C@H](C)NC(=O)[C@H](CCC(N)=O)NC(=O)OC(C)(C)C)C(N)=O |
| 6 | 6.4 | 9.6 | CCCC[C@H](NC(=O)[C@@H]1CCCN1C(=O)[C@H]1CCCN1C(=O)[C@H](Cc1ccccc1)NC(=O)[C@@H](Cc1c[nH]c2ccccc12)NC(=O)[C@H](C)NC(=O)[C@H](C)NC(=O)c1ccccc1)C(N)=O (Bz-AA[dW]F[dP]P[Nle]-NH2) |
| 4.7 | 5.5 | 9.3 | CCCC[C@H](NC(=O)[C@@H]1CCCN1C(=O)[C@H]1CCCN1C(=O)[C@H](Cc1ccccc1)NC(=O)[C@@H](Cc1c[nH]c2ccccc12)NC(=O)[C@H](C)NC(=O)[C@H](C)NC(=O)OC(C)(C)C)C(N)=O |

Reference: ChEMBL document CHEMBL1125477, “Highly potent and selective heptapeptide antagonists of the neurokinin NK-2 receptor” (J Med Chem, 1992)
